Publication PMC2745822 (The Journal of pharmacology and experimental therapeutics, 2008)
Like-named read-outs stand apart in the source and are kept apart here.

Tests used:
M3 mAChR = M3 mAChR (Homo sapiens, UniProt P20309); experiment: Calcium mobilization selectivity assay, CHO K1 cells expressing M3; type: cell-based; details: 30 µM compound
Method in brief: (§1)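 CHO K1 cells stably expressing rat M1 or human M3 or M5, coupled through endogenous Gq. Seeded 50,000 cells/well and held overnight in antibiotic-free medium at 37°C/5% CO2. Loaded with 2 µM Fluo-4 AM for 45 min at 37°C in HBSS/20 mM HEPES/2.5 mM probenecid, pH 7.4. […] Three independent experiments.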

rat M4 mAChR = molecular target: T1, rat M4 mAChR (Rattus norvegicus, UniProt P08485); type: cell-based; details: for EC50: potentiation of an EC20 concentration of ACh
T1 sequence (P08485 1-478): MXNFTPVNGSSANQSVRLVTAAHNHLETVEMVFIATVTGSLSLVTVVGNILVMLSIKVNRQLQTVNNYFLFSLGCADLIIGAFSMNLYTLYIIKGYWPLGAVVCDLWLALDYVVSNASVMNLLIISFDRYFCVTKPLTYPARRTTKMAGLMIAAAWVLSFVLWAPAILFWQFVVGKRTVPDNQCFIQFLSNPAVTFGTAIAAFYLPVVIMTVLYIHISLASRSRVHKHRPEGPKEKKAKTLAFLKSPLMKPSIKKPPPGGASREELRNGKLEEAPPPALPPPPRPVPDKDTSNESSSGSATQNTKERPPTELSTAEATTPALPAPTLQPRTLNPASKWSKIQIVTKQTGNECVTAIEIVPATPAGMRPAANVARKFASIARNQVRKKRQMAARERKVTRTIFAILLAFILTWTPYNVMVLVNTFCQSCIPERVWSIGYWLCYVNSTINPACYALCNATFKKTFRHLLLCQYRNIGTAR

GABAA receptors = experiment: MDS Pharma LeadProfiling Screen, flunitrazepam binding; details: 10 µM
serotonin 2B receptor = serotonin 2B receptor (Homo sapiens, UniProt P41595); experiment: Millipore GPCR Profiler functional screen, serotonin 2B receptor; type: cell-based; details: full agonist CRC
Method in brief: (§2)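 Outsourced functional screening paradigm covering 16 GPCRs, chosen as family A subtypes among the closest relatives of mAChRs. Test compound was assessed for agonist, antagonist and allosteric potentiator activity by its effect on full concentration-response curves of each receptor's agonist.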

[1] = Formulation into homogeneous dosing solution; type: physicochemical; details: vehicles acceptable for in vivo studies
Method in brief: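 Test compound was jet-milled to uniform nanoparticles before vehicle formulation. It was then dissolved at 56.6 mg/ml in 10% Tween 80 in double-deionized water, with pH adjusted to about 7.0 using 1 N NaOH. The mixture was sonicated until a uniform homogeneous solution formed, for intraperitoneal dosing.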

M5 mAChR = molecular target: T2, M5 mAChR (Homo sapiens, UniProt P08912); experiment: Calcium mobilization selectivity assay, CHO K1 cells expressing M5; type: cell-based; details: 30 µM compound
T2 sequence (P08912 1-532): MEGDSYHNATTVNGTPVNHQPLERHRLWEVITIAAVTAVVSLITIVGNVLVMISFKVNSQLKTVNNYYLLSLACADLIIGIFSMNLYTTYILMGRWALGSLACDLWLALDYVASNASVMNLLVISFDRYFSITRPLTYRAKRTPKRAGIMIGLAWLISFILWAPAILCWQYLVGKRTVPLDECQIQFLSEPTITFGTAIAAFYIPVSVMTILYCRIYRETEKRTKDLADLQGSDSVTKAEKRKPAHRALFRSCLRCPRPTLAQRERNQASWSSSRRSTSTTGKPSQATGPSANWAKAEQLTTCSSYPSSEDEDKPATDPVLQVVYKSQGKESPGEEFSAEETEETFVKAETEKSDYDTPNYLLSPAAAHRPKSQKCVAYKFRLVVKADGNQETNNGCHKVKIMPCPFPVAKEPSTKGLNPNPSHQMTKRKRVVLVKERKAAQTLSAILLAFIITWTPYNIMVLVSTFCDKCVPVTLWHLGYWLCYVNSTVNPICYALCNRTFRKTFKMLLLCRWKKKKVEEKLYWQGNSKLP
Method in brief: as §1

human M4 = molecular target: T3, human M4 (Homo sapiens, UniProt P08173); experiment: Millipore GPCR Profiler functional screen, human M4; type: cell-based; details: full agonist CRC
T3 sequence (P08173 1-479): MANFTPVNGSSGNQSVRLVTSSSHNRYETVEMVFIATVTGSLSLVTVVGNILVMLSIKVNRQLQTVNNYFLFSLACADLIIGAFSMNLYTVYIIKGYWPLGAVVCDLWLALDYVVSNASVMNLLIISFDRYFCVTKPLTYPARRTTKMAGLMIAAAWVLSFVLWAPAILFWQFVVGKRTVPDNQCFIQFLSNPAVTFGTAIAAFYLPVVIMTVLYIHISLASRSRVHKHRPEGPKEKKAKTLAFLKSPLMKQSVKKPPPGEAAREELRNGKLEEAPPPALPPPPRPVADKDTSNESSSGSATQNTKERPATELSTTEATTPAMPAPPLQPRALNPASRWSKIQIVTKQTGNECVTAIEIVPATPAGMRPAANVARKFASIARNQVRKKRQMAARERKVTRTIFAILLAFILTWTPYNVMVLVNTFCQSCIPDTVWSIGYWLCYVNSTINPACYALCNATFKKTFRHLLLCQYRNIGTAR
Method in brief: as §2

[2] = test system: panel of 68 discrete GPCRs, ion channels, transporters, and enzymes; experiment: MDS Pharma LeadProfiling Screen radioligand binding panel; details: 10 µM; for VU0152099 with the single exception of GABAA receptors
M2 mAChR = molecular target: T4, M2 mAChR (Homo sapiens, UniProt P08172); experiment: Calcium mobilization selectivity assay, CHO K1 cells expressing M2-Gqi5; type: cell-based; details: 30 µM compound
T4 sequence (P08172 1-466): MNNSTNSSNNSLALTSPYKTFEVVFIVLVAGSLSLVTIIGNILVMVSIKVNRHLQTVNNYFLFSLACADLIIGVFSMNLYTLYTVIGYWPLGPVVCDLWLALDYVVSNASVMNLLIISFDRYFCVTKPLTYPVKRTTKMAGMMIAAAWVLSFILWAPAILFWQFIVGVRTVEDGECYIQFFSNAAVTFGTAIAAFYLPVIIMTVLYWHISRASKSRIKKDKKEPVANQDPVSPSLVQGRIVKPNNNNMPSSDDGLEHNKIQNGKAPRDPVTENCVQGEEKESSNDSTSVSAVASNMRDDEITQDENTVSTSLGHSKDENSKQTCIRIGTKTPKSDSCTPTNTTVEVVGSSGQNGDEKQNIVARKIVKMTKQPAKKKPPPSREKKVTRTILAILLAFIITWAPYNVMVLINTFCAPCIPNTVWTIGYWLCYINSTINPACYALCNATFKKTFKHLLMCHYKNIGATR
Method in brief: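 CHO K1 cells stably co-expressing human M2 and chimeric Gqi5, grown with 500 µg/ml hygromycin B. Seeded 60,000 cells/well and kept overnight in antibiotic-free medium at 37°C/5% CO2. Loaded with 2 µM Fluo-4 AM for 45 min at 37°C in HBSS/HEPES/probenecid buffer, pH 7.4. […] Three independent experiments.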

M3 mAChR, sequence (P20309 whole entry): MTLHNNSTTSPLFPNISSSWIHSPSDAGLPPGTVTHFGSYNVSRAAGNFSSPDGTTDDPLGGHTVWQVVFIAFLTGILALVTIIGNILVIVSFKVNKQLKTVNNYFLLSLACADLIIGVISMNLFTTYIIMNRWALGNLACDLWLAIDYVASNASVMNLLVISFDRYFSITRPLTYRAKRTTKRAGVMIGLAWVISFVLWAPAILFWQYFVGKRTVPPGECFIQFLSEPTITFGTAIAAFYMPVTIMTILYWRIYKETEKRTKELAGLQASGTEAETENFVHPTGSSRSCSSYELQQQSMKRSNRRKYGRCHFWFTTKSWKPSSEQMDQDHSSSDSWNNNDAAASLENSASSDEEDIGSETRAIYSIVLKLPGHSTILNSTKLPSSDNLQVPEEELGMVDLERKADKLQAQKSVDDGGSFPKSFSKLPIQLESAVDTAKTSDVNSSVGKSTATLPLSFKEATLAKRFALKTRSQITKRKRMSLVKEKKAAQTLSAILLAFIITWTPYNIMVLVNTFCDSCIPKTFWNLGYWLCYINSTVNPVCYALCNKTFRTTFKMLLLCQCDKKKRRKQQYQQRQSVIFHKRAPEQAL
serotonin 2B receptor, sequence (P41595 whole entry): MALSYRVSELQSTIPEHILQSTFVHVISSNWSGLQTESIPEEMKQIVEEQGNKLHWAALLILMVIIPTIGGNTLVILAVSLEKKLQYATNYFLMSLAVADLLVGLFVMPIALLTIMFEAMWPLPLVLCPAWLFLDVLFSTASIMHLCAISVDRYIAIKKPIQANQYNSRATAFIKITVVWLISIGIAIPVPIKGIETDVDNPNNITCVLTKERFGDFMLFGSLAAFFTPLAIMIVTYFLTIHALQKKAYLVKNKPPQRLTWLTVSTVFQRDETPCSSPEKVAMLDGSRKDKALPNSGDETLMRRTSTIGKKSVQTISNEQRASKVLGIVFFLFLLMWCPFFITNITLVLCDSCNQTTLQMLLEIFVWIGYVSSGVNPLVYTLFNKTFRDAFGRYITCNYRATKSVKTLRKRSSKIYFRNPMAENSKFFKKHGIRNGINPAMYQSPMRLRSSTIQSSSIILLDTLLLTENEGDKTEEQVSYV

For `Cc1cc(C)c2c(N)c(C(=O)NCc3ccc4c(c3)OCO4)sc2n1` [VU0152099, 3-amino-N-(benzo[d][1,3]dioxol-5-ylmethyl)-4,6-dimethylthieno[2,3-b]pyridine carboxamide], the “shift in the ACh CRC at M3” value (M3 mAChR) was “No shift in the ACh CRC was observed”, the “maximal leftward shift of the ACh CRC” value (rat M4 mAChR; 30 µM compound) was 30 fold and the “response in the absence of an ACh EC20 (agonist activity)” value (rat M4 mAChR; compound alone) was “neither VU0152099 nor VU0152100 elicited a response”. The “Rat M4 Ach -Fold Shift” value (rat M4 mAChR; leftward shift of ACh CRC, average of at least three determinations) was 29.7 fold, the EC50 (rat M4 mAChR; read-out: M4 PAM activity EC50) was 403 nM and the EC50 (rat M4 mAChR; read-out: Rat M4 EC50, average of at least three determinations) was 400 nM. The “displacement of flunitrazepam binding” value (GABAA receptors) was 51%, the “antagonist activity at serotonin 2B receptor” value (serotonin 2B receptor) was “weak antagonist activity at serotonin 2B receptor” and the “formulation into homogeneous dosing solution” value [1] was “afforded homogeneous dosing solutions in multiple vehicles acceptable for in vivo studies”. For the same compound, the “shift in the ACh CRC at M5” value (M5 mAChR) was “No shift in the ACh CRC was observed”, the “potentiation of ACh-induced activation of human M4” value (human M4) was “induced a robust potentiation of ACh-induced activation of human M4” and the “displacement of binding, all targets tested” value [2] was “less than 50%”. The “shift in the ACh CRC at M2-Gqi5” value (M2 mAChR) was “No shift in the ACh CRC was observed”.
